The values below come from ChEMBL document CHEMBL1138220, “Synthesis and characterization of a novel liver-targeted prodrug of cytosine-1-beta-D-arabinofuranoside monophosphate for the treatment of hepatocellular carcinoma” (J Med Chem, 2006).

Molecules are shown by their SMILES. Converted amounts (≈) assume the structure as drawn.

Data set [1] in a line: Aqueous solubility in phosphate buffer at pH 7.4. The class given is physicochemical. In outline:
(§1)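 Each prodrug was dissolved at 10 mg/mL (pyridyl prodrugs at 200 mg/mL) in 100 mM citrate buffer pH 4.0 or 100 mM phosphate pH 7.4. Samples were sonicated 20 min, held ~10 min at room temperature, filtered through 0.45 µm, diluted 1:100 or 1:10000 in DMSO, then quantified by C18 HPLC (acetonitrile gradient, 40 °C, 270 nm).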

Data set [2] can be described thus: Aqueous solubility in citrate buffer at pH 4. The class given is physicochemical. In outline: as §1
The nature of data set [3]: Stability in phosphate buffer at pH 7.4 at 37 degC at 100 uM after 72 hrs. The class given is physicochemical. The conditions noted are these: for remaining at 72 h, 100 µM: phosphate buffer, pH 7.4, read-out: Stability. In outline: (§2)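 Prodrug at 100 µM in 10 mM phosphate buffer pH 7.4, held at 37 °C. Intact prodrug was quantified by C18 HPLC at 270 nm and expressed as % remaining at 24 h or 72 h.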

A short description of data set [4]: Stability in phosphate buffer at pH 7.4 at 37 degC at 100 uM after 24 hrs. The conditions noted are these: for remaining at 24 h, 100 µM: phosphate buffer, pH 7.4, read-out: Stability. The class given is physicochemical. In outline: as §2
The subject of data set [5] is Liver. The data set can be described thus: Distribution of araCTP in Swiss Webster mouse liver at 100 mg/kg, ip measured as AUC (0-4h). The class given is ADME, organism-based. The arrangement: time < 5 hr, dose 100 mg/kg, route intraperitoneal. Particulars: in vivo, 5 h. In a few lines: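 Nonfasted male Swiss Webster mice were dosed i.p. at a molar equivalent of 100 mg/kg araC. Livers were taken at set times up to 4 h, snap-frozen, homogenized in 3 volumes of 10% PCA, centrifuged and neutralized with KOH/KHCO₃. AraCTP was measured and reported as AUC 0-4 h (nmol·h/g).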

The next data set deals with Bone marrow. As to the kind of experiment: Distribution of araCTP in Swiss Webster mouse bone marrow at 100 mg/kg, ip measured as AUC (0-4h). The class given is ADME, organism-based. The arrangement: time < 5 hr, dose 100 mg/kg, route intraperitoneal. The conditions noted are these: in vivo, 5 h. In a few lines:
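Male Swiss Webster mice were given i.p. prodrug at a molar equivalent of 100 mg/kg araC. Bone marrow cell pellets collected up to 4 h were extracted with 12 volumes of 3% PCA, centrifuged 10 min and neutralized to pH 7-8 with KOH/KHCO₃. AraCTP was expressed as AUC 0-4 h; the lower limit of quantitation was 3 nmol·h/g.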

The subject of data set [6] is Liver. As to the kind of experiment: Ratio of AUC for araCTP level in liver to plasma of Swiss Webster mouse. The class given is functional.
The test system of data set [7] is Liver. The data set can be described thus: Ratio of AUC for araCTP level in liver to bone marrow of Swiss Webster mouse. The class given is functional.
Setting [8] is: phosphate buffer, read-out: Solubility.
Where [9] appears, read: citrate buffer, read-out: Solubility.

For `Nc1ccn([C@@H]2O[C@H](COP3(=O)OCC[C@H](c4cc(Cl)cc(Cl)c4)O3)[C@@H](O)[C@@H]2O)c(=O)n1` (some centres not stated), the solubility was found to be 500 µg/mL (≈ 0.984 mM) in data set [1] (setting [8]) and 1100 µg/mL (≈ 2.16 mM) in data set [2] (setting [9]). For the same compound, in data set [3], the remaining at 72 h, 100 µM is 76%. The remaining at 24 h, 100 µM in data set [4] came out at 82%.
As to `Nc1ccn([C@@H]2O[C@H](COP3(=O)OCC[C@@H](c4ccncc4)O3)[C@@H](O)[C@@H]2O)c(=O)n1` (some centres not stated), the results for the solubility in data set [1] (setting [8]) and in data set [2] (setting [9]) were 7100 µg/mL (≈ 16.1 mM) and 23900 µg/mL (≈ 54.3 mM), respectively. Moreover, the AUC in the data set on Liver [5] was 148.8 nmol·h/g; with Bone marrow, under 12 nmol/g. Further, the results for the “Ratio AUC” value in the data set with Liver [6] and in the data set on Liver [7] were 19.6 and over 12, respectively. Besides, the remaining at 72 h, 100 µM in data set [3] is over 95%. The remaining at 24 h, 100 µM in data set [4] was over 99%.
As to `COC(=O)c1cccc([C@H]2CCOP(=O)(OC[C@H]3O[C@@H](n4ccc(N)nc4=O)[C@@H](O)[C@@H]3O)O2)c1` (some centres not stated), the solubility came to 7200 µg/mL (≈ 14.5 mM) in data set [1] (setting [8]) and 10300 µg/mL (≈ 20.7 mM) in data set [2] (setting [9]). In addition, the remaining at 72 h, 100 µM in data set [3] was 23%. In addition, the remaining at 24 h, 100 µM in data set [4] was found to be 60%.
The like results for `Nc1ccn([C@@H]2O[C@H](COP3(=O)OCC[C@H](c4cccc(Cl)c4)O3)[C@@H](O)[C@@H]2O)c(=O)n1` (some centres not stated) were, in that order, 1700 µg/mL (≈ 3.59 mM), 3700 µg/mL (≈ 7.81 mM), 21% and 63%.
As to `Nc1ccn([C@@H]2O[C@H](CO)[C@@H](O)[C@@H]2O)c(=O)n1` [CYTARABINE], the values for the AUC in the data set with Liver [5] and in the data set on Bone marrow were under 19.2 nmol·h/g and 46 nmol/g, respectively. The “Ratio AUC” value is reported as under 0.16 with Liver [6] and under 0.42 with Liver [7].
For `Nc1ccn([C@@H]2O[C@H](COP3(=O)OCC[C@H](c4cccnc4)O3)[C@@H](O)[C@@H]2O)c(=O)n1` (some centres not stated), the results for the solubility in data set [1] (setting [8]) and in data set [2] (setting [9]) were 176000 µg/mL (≈ 400 mM) and 172000 µg/mL (≈ 391 mM), respectively. In addition, the remaining at 72 h, 100 µM in data set [3] stood at 83%. Also, the remaining at 24 h, 100 µM in data set [4] is 99%.
Regarding `Nc1ccn([C@@H]2O[C@H](COP3(=O)OCC[C@H](c4ccc(F)c(Cl)c4)O3)[C@@H](O)[C@@H]2O)c(=O)n1` (some centres not stated), the results for the solubility in data set [1] (setting [8]) and in data set [2] (setting [9]) were 3200 µg/mL (≈ 6.51 mM) and 6700 µg/mL (≈ 13.6 mM), respectively. The remaining at 72 h, 100 µM in data set [3] is 52%. In addition, in data set [4], the remaining at 24 h, 100 µM amounted to 74%.
For `Nc1ccn([C@@H]2O[C@H](COP3(=O)OCC[C@H](c4ccncc4)O3)[C@@H](O)[C@@H]2O)c(=O)n1` (stereo in doubt; 19R), the values for the solubility in data set [1] (buffer) and in data set [2] (buffer) were 16700 µg/mL (≈ 37.9 mM) and 37900 µg/mL (≈ 86.1 mM), respectively. Also, the AUC in the data set on Liver [5] was 68 nmol·h/g; in the data set with Bone marrow it was under 12 nmol/g. Also, the “Ratio AUC” value is 19.4 with Liver [6] and over 7 in the data set with Liver [7]. In data set [3], the remaining at 72 h, 100 µM is over 97%. The remaining at 24 h, 100 µM in data set [4] is over 99%.
Regarding `Nc1ccn([C@@H]2O[C@H](COP3(=O)OCC[C@H](c4ccncc4)O3)[C@@H](O)[C@@H]2O)c(=O)n1` (stereo in doubt; 10i), the solubility in data set [1] (buffer) and in data set [2] (buffer) was over 200000 µg/mL each time. Further, the Stability worked out at 90% in data set [3] (buffer, pH 7.4, 72 h, 100 µM, 72 h) and 92% in data set [4] (buffer, pH 7.4, 24 h, 100 µM, 24 h).
In the case of `Nc1ccn([C@@H]2O[C@H](COP3(=O)OCC[C@H](c4ccc(Cl)cc4)O3)[C@@H](O)[C@@H]2O)c(=O)n1` (some centres not stated), the remaining at 72 h, 100 µM in data set [3] stood at 4%. Further, the remaining at 24 h, 100 µM in data set [4] came out at 5%.
For `Nc1ccn([C@@H]2O[C@H](COP3(=O)OCC[C@H](c4ccc(Br)cc4)O3)[C@@H](O)[C@@H]2O)c(=O)n1` (some centres not stated) the same measures were 4% and 9%.
In the case of `COC(=O)c1ccc([C@H]2CCOP(=O)(OC[C@H]3O[C@@H](n4ccc(N)nc4=O)[C@@H](O)[C@@H]3O)O2)cc1` (some centres not stated), the solubility in data set [1] (setting [8]) came out at 5700 µg/mL (≈ 11.5 mM); in data set [2] (setting [9]), 7400 µg/mL (≈ 14.9 mM). In addition, in data set [3], the remaining at 72 h, 100 µM worked out at 61%. In addition, the remaining at 24 h, 100 µM in data set [4] turned out to be 84%.

In general, solubility refers to the concentration that dissolves in the medium under given conditions.
